We go through 16 molecules from ChEMBL document CHEMBL4257446, “Synthesis and biological evaluation of chalcone-linked pyrazolo[1,5-a]pyrimidines as potential anticancer agents” (Medchemcomm, 2017).

Structures are written as SMILES.

One experiment concerns MDA-MB-231. Nature of the experiment: Antiproliferative activity against human MDA-MB-231 cells after 24 hrs by MTT assay. The format is functional, cell-based. The settings on record: MDA-MB-231, 24 h. The procedure, abridged: (§1)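 Cells exposed to a range of compound concentrations; viability read by MTT assay. IC50 (concentration giving 50% growth inhibition) calculated and reported as mean ± S.D. of three independent experiments, each run in triplicate.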

The subject of the next experiment is A549. Kind of experiment: Antiproliferative activity against human A549 cells after 24 hrs by MTT assay. The experiment is classed as functional, cell-based. The settings on record: A549, 24 h. In outline:
as §1

Another experiment concerns DU-145. Kind of experiment: Antiproliferative activity against human DU145 cells after 24 hrs by MTT assay. The format is functional, cell-based. The settings on record: DU-145, 24 h. The procedure, abridged:
as §1

Another experiment concerns HEK293. Kind of experiment: Antiproliferative activity against HEK293 cells after 24 hrs by MTT assay. The format is cell-based. The settings on record: Homo sapiens, HEK293, 24 h.

With `COc1ccc(-c2cc(/C=C/C(=O)c3ccccc3)nc3cc(-c4ccccc4)nn23)cc1`, the IC50 with MDA-MB-231 was determined as 9.9 µM; in the experiment with A549 it was 8.6 µM; with DU-145, 13.7 µM; in the experiment with HEK293 it was 53.2 µM.
The matching figures for `COc1ccc(-c2cc(/C=C/C(=O)c3ccc(C)c(C)c3)nc3cc(-c4ccccc4)nn23)cc1OC`: 11.5 µM, 9.3 µM, 12.1 µM and 46.2 µM.
The matching figures for `COc1cc(-c2cc(C(=O)/C=C/c3ccc(C)cc3)nc3cc(-c4ccccc4)nn23)cc(OC)c1OC`: 18.6 µM, 20 µM, 21.9 µM and 56.1 µM.
The matching figures for `COc1cc(-c2cc(C(=O)/C=C/c3ccc(Cl)cc3)nc3cc(-c4ccccc4)nn23)cc(OC)c1OC`: 21.6 µM, 23.8 µM, 19.5 µM and 53.9 µM.
Consider `COc1ccc(-c2cc(/C=C/C(=O)c3ccccc3)nc3cc(-c4ccccc4)nn23)cc1OC`, for which the IC50 in the experiment on MDA-MB-231 amounted to 11.8 µM; in the experiment on A549, 10.7 µM; in the experiment with DU-145, 10 µM; in the experiment on HEK293, 51.2 µM.
For the molecule `COc1ccc(-c2cc(/C=C/C(=O)c3ccc(OC)c(OC)c3)nc3cc(-c4ccccc4)nn23)cc1`, the IC50 with MDA-MB-231 amounted to 8.7 µM; with A549, 7.4 µM; in the experiment with DU-145, 16.4 µM; with HEK293, 48.5 µM.
The matching figures for `COc1ccc(-c2cc(C(=O)/C=C/c3ccc(C)cc3)nc3cc(-c4ccccc4)nn23)cc1OC`: 22.6 µM, 22.2 µM, 19.5 µM and 57.4 µM.
The matching figures for `COc1ccc(-c2cc(/C=C/C(=O)c3ccc(C)cc3)nc3cc(-c4ccccc4)nn23)cc1OC`: 19.8 µM, 17.2 µM, 26.8 µM and 62.6 µM.
The matching figures for `COc1ccc(-c2cc(C(=O)/C=C/c3ccccc3)nc3cc(-c4ccccc4)nn23)cc1OC`: 23.3 µM, 18.6 µM, 15.6 µM and 64.1 µM.
In the case of `COc1ccc(-c2cc(C(=O)/C=C/c3ccc(Cl)cc3)nc3cc(-c4ccccc4)nn23)cc1OC`, the IC50 was 23.7 µM in the experiment on MDA-MB-231, 22 µM in the experiment on A549, 22.4 µM in the experiment on DU-145 and 39.1 µM in the experiment on HEK293.
Turning to `COc1ccc(C(=O)/C=C/c2cc(-c3cc(OC)c(OC)c(OC)c3)n3nc(-c4ccccc4)cc3n2)cc1OC`, the IC50 came out at 18.3 µM in the experiment with MDA-MB-231, 17.8 µM in the experiment with A549, 29.9 µM with DU-145 and 81.7 µM in the experiment on HEK293.
The matching figures for `COc1cc(-c2cc(/C=C/C(=O)c3ccc(Cl)cc3)nc3cc(-c4ccccc4)nn23)cc(OC)c1OC`: 32.5 µM, 15.5 µM, 29.3 µM and ≥ 100 µM.
The matching figures for `COc1cc(-c2cc(/C=C/C(=O)c3ccccc3)nc3cc(-c4ccccc4)nn23)cc(OC)c1OC`: 15.8 µM, 18.2 µM, 34.3 µM and ≥ 100 µM.
The matching figures for `COc1cc(-c2cc(C(=O)/C=C/c3ccccc3)nc3cc(-c4ccccc4)nn23)cc(OC)c1OC`: 19.2 µM, 18 µM, 16.3 µM and 44.8 µM.
Turning to `COc1cc(/C=C/C(=O)c2cc(-c3cc(OC)c(OC)c(OC)c3)n3nc(-c4ccccc4)cc3n2)cc(OC)c1OC`, the IC50 in the experiment with MDA-MB-231 was found to be 18.4 µM; in the experiment with A549 it was 25.9 µM; in the experiment on DU-145, 17.9 µM; in the experiment with HEK293 it was 41 µM.
Regarding `COc1ccc(-c2cc(/C=C/C(=O)c3ccc(Cl)cc3)nc3cc(-c4ccccc4)nn23)cc1OC`, the IC50 with MDA-MB-231 came to 17.1 µM; in the experiment on A549, 15.4 µM; in the experiment with DU-145 it was 21.3 µM; with HEK293, 44.1 µM.
